The source of these data is ChEMBL document CHEMBL5370658, “Development of First-in-Class Dual Sirt2/HDAC6 Inhibitors as Molecular Tools for Dual Inhibition of Tubulin Deacetylation” (J Med Chem, 2023).

Assay [1] is described as follows: Cytotoxicity against human PC-3M-luc cells assessed as inhibition of cell growth at 50 uM incubated for 72 hrs by MTS assay relative to control. The assay is classed as functional.
The target of assay [2] is T1, NAD-dependent protein deacetylase sirtuin-3, mitochondrial (Homo sapiens, UniProt Q9NTG7).
T1 sequence (Q9NTG7 whole entry): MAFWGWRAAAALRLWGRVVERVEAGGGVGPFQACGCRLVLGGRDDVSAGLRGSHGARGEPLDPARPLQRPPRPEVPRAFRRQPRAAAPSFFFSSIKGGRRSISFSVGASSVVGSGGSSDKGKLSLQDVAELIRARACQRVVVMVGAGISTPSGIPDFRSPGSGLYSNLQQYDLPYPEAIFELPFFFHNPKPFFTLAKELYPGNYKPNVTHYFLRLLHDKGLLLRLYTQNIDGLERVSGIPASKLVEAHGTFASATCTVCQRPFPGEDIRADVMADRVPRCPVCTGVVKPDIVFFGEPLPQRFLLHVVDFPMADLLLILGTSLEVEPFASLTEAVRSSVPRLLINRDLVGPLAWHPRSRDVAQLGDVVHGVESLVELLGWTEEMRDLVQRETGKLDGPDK
Put plainly: Inhibition of recombinant human Sirt3 (118 to 395 residues) expressed in Escherichia coli BL21 Star (DE3) using ZMAL as substrate incubated for 4 hrs in presence of NAD+ by trypsin based fluorescence analysis. Put shortly:
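Human Sirt1 (134–747) or Sirt3 (118–395) expressed in E. coli, purified by Strep-Tactin and size exclusion. Assay with ZMAL (10.5 µM final) in Tris buffer pH 8.0, 5% DMSO, at 37 °C. Started with NAD+ (500 µM final). Conversion set to 15–30%.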

The target in assay [3] is T2, NAD-dependent protein deacetylase sirtuin-2 (Homo sapiens) (UniProt Q8IXJ6).
T2 sequence (whole entry): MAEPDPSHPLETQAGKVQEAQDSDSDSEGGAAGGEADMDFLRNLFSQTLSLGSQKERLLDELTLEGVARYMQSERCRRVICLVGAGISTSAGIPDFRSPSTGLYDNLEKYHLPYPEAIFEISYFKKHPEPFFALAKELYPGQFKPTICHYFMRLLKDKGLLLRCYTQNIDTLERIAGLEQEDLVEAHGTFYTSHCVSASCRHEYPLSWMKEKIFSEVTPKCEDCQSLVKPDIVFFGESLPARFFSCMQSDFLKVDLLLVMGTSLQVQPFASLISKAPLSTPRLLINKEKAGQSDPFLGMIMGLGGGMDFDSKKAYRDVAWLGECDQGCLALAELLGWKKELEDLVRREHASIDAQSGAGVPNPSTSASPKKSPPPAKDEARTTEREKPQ
Put plainly: Inhibition of recombinant human Sirt2 (56 to 356 residues) expressed in Escherichia coli BL21 Star (DE3) mediated demyristoylation activity using ZMML as substrate at 10 uM incubated for 4 hrs in presence of NAD+ by trypsin based fluorescence analysis relative to control.

Assay [4] is described as follows: Cytotoxicity against human W1 Ovarian cancer cells assessed as inhibition of cell growth at 50 uM incubated for 72 hrs by MTT assay relative to control. The assay is classed as functional. (In general: Formazan colour is commonly taken as a measure of viable cells.)
A further assay deals with PC-3M-luc. The conditions noted are these: Homo sapiens, dose 20.0 µM, time 5.0 hrs.
A further assay deals with MCF7. In words: Cytotoxicity against human MCF7 cells assessed as inhibition of cell growth at 50 uM incubated for 72 hrs by MTT assay relative to control. It is filed as functional.
The subject of another assay is HGC-27. In words: Cytotoxicity against human HGC-27 cells assessed as inhibition of cell growth at 50 uM incubated for 72 hrs by MTS assay relative to control. It is filed as functional.

pIC50: −log10 of the molar value. Activity calls are given as the source filed them. The calls are words filed in the database; no cut-off is given here.

Take `Cc1cc(C)nc(SCC(=O)Nc2ncc(Cc3cccc(OCc4cn(Cc5ccccc5)nn4)c3)s2)n1`: the inhibition (in general, the drop in the measured response relative to a control, in per cent) at 50 µM in assay [1] was below 20%.

With `COCCn1cc(COc2cccc(Cc3cnc(NC(=O)CSc4nc(C)cc(C)n4)s3)c2)nn1`, in assay [2], the pIC50 – broadly, the IC50 on a negative log10 scale, so that one unit is a factor of ten – was below 4.00.

With `O=C(CCCCCCC(=O)Nc1ccccc1)NO`, the inhibition in assay [3] turned out to be 18%.

`Cc1cc(C)nc(SCC(=O)Nc2ncc(Cc3cccc(OCc4cn(CCOCCOCCOCCOCCC(=O)Nc5ccc(C(=O)NCCCCCCC(=O)NO)cc5)nn4)c3)s2)n1`: the inhibition at 50 µM (in assay [4]; in assay [1]; in the assay with MCF7) was below 20% throughout. Moreover, the inhibition result with PC-3M-luc was “Active”.

For `Cc1cc(C)nc(SCC(=O)Nc2ncc(Cc3cccc(OCc4cn(CCOCCOCCOCCOCCOCCOCCOCCOCCOCCOCCC(=O)Nc5ccc(C(=O)NCc6ccc(C(=O)NO)cc6)cc5)nn4)c3)s2)n1`, the inhibition at 50 µM (in assay [4]; in assay [1]; in the assay on MCF7; in the assay on HGC-27) was below 20% throughout. The inhibition result in the assay on PC-3M-luc is “Active”.

Take `Cc1cc(C)nc(SCC(=O)Nc2ncc(Cc3cccc(OCc4cn(CCOCCOCCOCCOCCC(=O)Nc5ccc(C(=O)NCc6ccc(C(=O)NO)cc6)cc5)nn4)c3)s2)n1`: the inhibition at 50 µM (in assay [4]; in assay [1]; in the assay on MCF7; in the assay with HGC-27) was below 20% each time. For the same compound, in the assay with PC-3M-luc, the inhibition result was “Active”.
